Source: EPA's CvTdb concentration-time database

Legend:
Rat [1] = test: concentration in brain after dosing; details: 1.5 h; dosed: 2-Methyltetrahydrofuran; 40 mg/kg; iv; Male; Harlan Sprague Dawley
Rat [2] = test: concentration in plasma after dosing; details: 7 min; dosed: 2-Methyltetrahydrofuran; 40 mg/kg; iv; Male; Harlan Sprague Dawley
Rat [3] = test: concentration in plasma after dosing; details: 7 min; dosed: 2-Methyltetrahydrofuran; 40 mg/kg; iv; Male; Harlan Sprague Dawley; remark: listed apart in the source
Rat [4] = test: concentration in plasma after dosing; details: 1.5 h; dosed: 2-Methyltetrahydrofuran; 40 mg/kg; iv; Male; Harlan Sprague Dawley
Rat [5] = test: concentration in brain after dosing; details: 7 min; dosed: 2-Methyltetrahydrofuran; 40 mg/kg; iv; Male; Harlan Sprague Dawley
Rat [6] = test: concentration in plasma after dosing; details: 3 h; dosed: Fluorotelomer alcohol 8+2; 12 mg/kg; oral; Male; Harlan Sprague Dawley
Rat [7] = test: concentration in plasma after dosing; details: dosed: 678-39-7, 40 mg/kg, iv, Female, Harlan Sprague-Dawley
Rat [8] = test: concentration in liver after dosing; details: 1 h; dosed: Fluorotelomer alcohol 8+2; 80 mg/kg; oral; Female; Harlan Sprague Dawley
Rat [9] = test: concentration in plasma after dosing; details: dosed: 678-39-7, 40 mg/kg, iv, Female, Harlan Sprague-Dawley; remark: listed apart in the source
Rat [10] = test: concentration in kidney after dosing; details: 1 h; dosed: Fluorotelomer alcohol 8+2; 24 mg/kg; oral; Male; Harlan Sprague Dawley
Rat [11] = test: concentration in liver after dosing; details: 3 h; dosed: Fluorotelomer alcohol 8+2; 24 mg/kg; oral; Male; Harlan Sprague Dawley
Rat [12] = test: concentration in brain after dosing; details: 1 h; dosed: Fluorotelomer alcohol 8+2; 24 mg/kg; oral; Male; Harlan Sprague Dawley
Rat [13] = test: concentration in plasma after dosing; details: 3 h; dosed: Fluorotelomer alcohol 8+2; 12 mg/kg; oral; Male; Harlan Sprague Dawley; remark: listed apart in the source
Rat [14] = test: concentration in plasma after dosing; details: dosed: 678-39-7, 12 mg/kg, iv, Male, F344
Rat [15] = test: concentration in liver after dosing; details: 6 h; dosed: Fluorotelomer alcohol 8+2; 80 mg/kg; oral; Female; Harlan Sprague Dawley
Rat [16] = test: concentration in plasma after dosing; details: 192 h; dosed: 678-39-7; 40 mg/kg; iv; Male; F344
Rat [17] = test: concentration in plasma after dosing; details: 1 h; dosed: Gemfibrozil; 100 mg/kg; oral; Male; Sprague-Dawley
Rat [18] = test: concentration in plasma after dosing; details: 4 h; dosed: Gemfibrozil; 100 mg/kg; oral; Male; Sprague-Dawley
Rat [19] = test: concentration in plasma after dosing; details: 6 h; dosed: Gemfibrozil; 4.29 mg/kg; oral; Male; Sprague-Dawley
Rat [20] = test: concentration in liver after dosing; details: 6 h; dosed: Perfluorohexanoic Acid; 80 mg/kg; oral; Male; Harlan Sprague Dawley
Rat [21] = test: concentration in plasma after dosing; details: dosed: Perfluorohexanoic Acid, 40 mg/kg, oral, Male, Harlan Sprague Dawley
Rat [22] = test: concentration in liver after dosing; details: 0.5 h; dosed: Perfluorohexanoic Acid; 80 mg/kg; oral; Male; Harlan Sprague Dawley
Rat [23] = test: concentration in plasma after dosing; details: dosed: Perfluorohexanoic Acid, 40 mg/kg, iv, Male, F344
Rat [24] = test: concentration in plasma after dosing; details: dosed: Perfluorohexanoic Acid, 40 mg/kg, iv, Male, F344; remark: listed apart in the source
Rat [25] = test: concentration in liver after dosing; details: 0.5 h; dosed: Perfluorohexanoic Acid; 80 mg/kg; oral; Female; Harlan Sprague Dawley
Rat [26] = test: concentration in kidney after dosing; details: 6 h; dosed: Perfluorohexanoic Acid; 80 mg/kg; oral; Male; Harlan Sprague Dawley
Rat [27] = test: concentration in liver after dosing; details: 12 h; dosed: Perfluorohexanoic Acid; 80 mg/kg; oral; Male; Harlan Sprague Dawley
Rat [28] = test: concentration in kidney after dosing; details: 6 h; dosed: Perfluorooctane Sulfonate; 2 mg/kg; oral; Female; Harlan Sprague Dawley
Rat [29] = test: concentration in brain after dosing; details: 1848 h; dosed: Perfluorooctane Sulfonate; 20 mg/kg; oral; Male; Harlan Sprague Dawley
Rat [30] = test: concentration in liver after dosing; details: 6 h; dosed: Perfluorooctane Sulfonate; 2 mg/kg; oral; Female; Harlan Sprague Dawley
Rat [31] = test: concentration in liver after dosing; details: 864 h; dosed: Perfluorooctane Sulfonate; 20 mg/kg; oral; Male; Harlan Sprague Dawley
Rat [32] = test: concentration in plasma after dosing; details: dosed: Perfluorooctane Sulfonate, 2 mg/kg, iv, Male, F344
Rat [33] = test: concentration in liver after dosing; details: 24 h; dosed: Perfluorooctane Sulfonate; 2 mg/kg; oral; Female; Harlan Sprague Dawley
Rat [34] = test: concentration in kidney after dosing; details: 864 h; dosed: Perfluorooctane Sulfonate; 20 mg/kg; oral; Male; Harlan Sprague Dawley
Rat [35] = test: concentration in plasma after dosing; details: dosed: Perfluorooctane Sulfonate, 2 mg/kg, iv, Female, F344
Rat [36] = test: concentration in kidney after dosing; details: 6 h; dosed: Perfluorooctane Sulfonate; 20 mg/kg; oral; Male; Harlan Sprague Dawley
human = test: concentration in expired air after dosing; details: dosed: trichloroethylene, 100 ppm, inhalation, duration: 4 hr, person
How it was run: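 Data points giving concentration or amount against time came from published in vivo toxicokinetic studies and from two structured collections. PubMed searching, classifier screening and manual review located the studies. Most points were digitised from plot screenshots using WebPlotDigitizer, the rest were copied from tables, and all keep their reported units.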

CC1CCCO1 (stereo not given) [2-Methyltetrahydrofuran]
Details	concentration in brain [ng/mL]	concentration in plasma [ng/mL]
Rat [1]	8330	–
Rat [2]	–	53800
Rat [3]	–	57300
Rat [4]	–	14500
Rat [5]	25400	–

O=C(O)CCC(F)(F)C(F)(F)C(F)(F)C(F)(F)C(F)(F)C(F)(F)C(F)(F)F [Fluorotelomer acid 7+3]
Details	concentration in brain [ng/g]	concentration in kidney [ng/g]	concentration in liver [ng/g]	concentration in plasma [ng/mL]
Rat [6]	–	–	–	726
Rat [8]	–	–	1340	–
Rat [10]	–	310	–	–
Rat [11]	–	–	2680	–
Rat [12]	128	–	–	–
Rat [13]	–	–	–	866
Rat [15]	–	–	9210	–
Rat [16]	–	–	–	49.7

concentration in plasma [ng/mL]
Details	0.75 h	1 h	12 h	24 h
Rat [7]	–	1680	–	315
Rat [9]	1830	–	863	–
Rat [14]	334	–	90	–

Cc1ccc(C)c(OCCCC(C)(C)C(=O)O)c1 [Gemfibrozil]
Details	concentration in plasma [ng/mL]
Rat [17]	57500
Rat [18]	7120
Rat [19]	640

O=C(O)C(F)(F)C(F)(F)C(F)(F)C(F)(F)C(F)(F)F [Perfluorohexanoic Acid]
Details	concentration in kidney [ng/g]	concentration in liver [ng/g]
Rat [20]	–	15400
Rat [22]	–	102000
Rat [25]	–	23800
Rat [26]	16900	–
Rat [27]	–	2130

concentration in plasma [ng/mL]
Details	0.5 h	3 h	5 min	12 h
Rat [21]	–	56400	32900	–
Rat [23]	–	3900	23100	–
Rat [24]	14500	–	–	35.7

O=S(=O)([O-])C(F)(F)C(F)(F)C(F)(F)C(F)(F)C(F)(F)C(F)(F)C(F)(F)C(F)(F)F [Perfluorooctane Sulfonate]
Details	concentration in brain [ng/g]	concentration in kidney [ng/g]	concentration in liver [ng/g]
Rat [28]	–	3800	–
Rat [29]	2130	–	–
Rat [30]	–	–	24500
Rat [31]	–	–	97500
Rat [33]	–	–	20600
Rat [34]	–	19300	–
Rat [36]	–	63800	–

concentration in plasma [ng/mL]
Details	1 h	12 h	528 h	1200 h
Rat [32]	–	4020	–	875
Rat [35]	4870	–	2180	–

ClC=C(Cl)Cl [trichloroethylene]
human
Details	concentration in expired air [ppm]
0.2505 h	6.43
0.4903 h	4.4
1.01 h	2.66
2.009 h	1.42
4.008 h	1.29
5.993 h	1.15
8.005 h	0.514
10.04 h	0.377
11.99 h	0.34
13.99 h	0.738
86 s	24.7
